Measurements reported in ChEMBL document CHEMBL4433203, “Design, synthesis, and evaluation of isoflavone analogs as multifunctional agents for the treatment of Alzheimer's disease” (Eur J Med Chem, 2019).
Active and inactive are the calls of the source. No cut-off for these calls is given here.

Experiments:
[1] = AUC (0 to infinity) in ICR mouse at 30 mg/kg, po measured upto 48 hrs by LCMS/MS method; assay type: ADME, organism-based; parameters: dose 30 mg/kg, time infinity, route oral; details: in vivo
[2] = Acute toxicity ICR mouse assessed as effect on body weight change at 0 to 1000 mg/kg, po measured up to 14 days; assay type: organism-based; details: in vivo, 336 h
How it was run: (§1)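 Male ICR mice (22 days, 20–22 g), n = 5 per group, chow and water ad libitum, 12 h light/dark cycle. Single oral dose of 0, 100, 200, 500 or 1000 mg/kg in 0.5% CMC-Na. Observed continuously for the first 4 h, intermittently over the next 24 h, then occasionally to 14 days. Euthanized on day 14.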

[3] = Cmax in ICR mouse brain at 30 mg/kg, po measured after 40 mins by LCMS/MS method; assay type: ADME, organism-based; parameters: dose 30 mg/kg, route oral
How it was run: (§2)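 ICR mice got a single oral dose of 30 mg/kg. At 40 min they were sacrificed and plasma and brain collected. Compound in both was quantified by LC-MS/MS. Log BB is the log of the brain-to-blood concentration ratio. Methods state n = 5, table footnote n = 6. Mean ± SEM.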

BV-2 [4] = experiment: Antiinflammatory activity in mouse BV2 cells assessed as reduction in LPS-induced IL-6 production at 10 uM pretreated for 1 hr followed by LPS challenge and measured after 24 hrs by ELISA assay; assay type: functional, cell-based
BV-2 [5] = experiment: Antiinflammatory activity in mouse BV2 cells assessed as reduction in LPS-induced TNF-alpha production at 10 uM pretreated for 1 hr followed by LPS challenge and measured after 24 hrs by ELISA assay; assay type: functional, cell-based
[6] = Acute toxicity ICR mouse assessed as induction of macroscopic abnormalities in kidney at 0 to 1000 mg/kg, po measured after 14 da; assay type: organism-based; details: in vivo; how it was run: as §1
SH-SY5Y = experiment: Neuroprotective activity against copper-induced cytotoxicity in human SH-SY5Y cells expressing APP Swedish mutant assessed as increase in cell viability at 10 uM pre-incubated for 2 hrs followed by copper addition and measured after 24 hrs by MTT assay; assay type: functional, cell-based
BuChE = experiment: Selectivity index, ratio of CC50 for human SH-SY5Y cells IC50 for mouse plasma BuChE; assay type: toxicity
How it was run: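 SI is CC50 in SH-SY5Y divided by BuChE IC50. […] For IC50, mouse plasma BuChE was preincubated 30 min at 37 °C with DTNB and compound in 0.05 M PBS pH 8.0. Butyrylthiocholine iodide was added and A412 read; IC50 taken from log concentration–inhibition curves.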

Histamine H3 receptor = Histamine H3 receptor (Homo sapiens, UniProt Q9Y5N1); experiment: Inhibition of human H3R expressed in methylhistamine-induced human H3-bla U2OS cells at 10 uM incubated for 30 mins by beta-lactamase complementation technology relative to control; assay type: cell-based
[7] = Acute toxicity ICR mouse assessed as induction of macroscopic abnormalities in liver at 0 to 1000 mg/kg, po measured after 14 da; assay type: organism-based; details: in vivo; how it was run: as §1
[8] = Acute toxicity ICR mouse assessed as mortality at 0 to 1000 mg/kg, po measured up to 14 days; assay type: organism-based; details: in vivo, 336 h; how it was run: as §1
[9] = Acute toxicity ICR mouse assessed as effect on drinking behavior at 0 to 1000 mg/kg, po measured up to 14 days; assay type: organism-based; details: in vivo, 336 h; how it was run: as §1
[10] = Acute toxicity ICR mouse assessed as effect on eating behavior at 0 to 1000 mg/kg, po measured up to 14 days; assay type: organism-based; details: in vivo, 336 h; how it was run: as §1
[11] = target: T1, Acetylcholinesterase (Mus musculus) (UniProt P21836); details: at 10 µM;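 note: enzyme taken from mouse brain, acetylthiocholine iodide as the substrate, read after 30 min with the Ellman method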
T1 sequence (whole entry): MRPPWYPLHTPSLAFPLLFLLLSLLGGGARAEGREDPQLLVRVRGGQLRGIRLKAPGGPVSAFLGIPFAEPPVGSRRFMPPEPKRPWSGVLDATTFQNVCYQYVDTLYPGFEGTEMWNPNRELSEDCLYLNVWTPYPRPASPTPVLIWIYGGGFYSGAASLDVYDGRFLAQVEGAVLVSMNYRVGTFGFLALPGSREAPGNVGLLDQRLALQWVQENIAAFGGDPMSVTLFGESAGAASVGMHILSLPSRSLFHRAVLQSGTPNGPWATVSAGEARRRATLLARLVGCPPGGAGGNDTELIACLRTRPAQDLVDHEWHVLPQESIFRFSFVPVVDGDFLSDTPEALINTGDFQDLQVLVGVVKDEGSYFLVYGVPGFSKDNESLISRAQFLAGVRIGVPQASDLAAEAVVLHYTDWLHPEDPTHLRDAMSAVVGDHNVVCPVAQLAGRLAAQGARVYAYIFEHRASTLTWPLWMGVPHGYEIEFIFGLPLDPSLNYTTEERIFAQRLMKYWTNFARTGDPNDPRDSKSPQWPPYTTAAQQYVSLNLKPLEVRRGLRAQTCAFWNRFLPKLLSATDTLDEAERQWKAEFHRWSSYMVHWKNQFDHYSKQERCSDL

[12] = Plasma concentration in ICR mouse at 30 mg/kg, po measured after 40 mins by LCMS/MS method; assay type: ADME, organism-based; how it was run: as §2

Chain of Histamine H3 receptor (Q9Y5N1 whole entry): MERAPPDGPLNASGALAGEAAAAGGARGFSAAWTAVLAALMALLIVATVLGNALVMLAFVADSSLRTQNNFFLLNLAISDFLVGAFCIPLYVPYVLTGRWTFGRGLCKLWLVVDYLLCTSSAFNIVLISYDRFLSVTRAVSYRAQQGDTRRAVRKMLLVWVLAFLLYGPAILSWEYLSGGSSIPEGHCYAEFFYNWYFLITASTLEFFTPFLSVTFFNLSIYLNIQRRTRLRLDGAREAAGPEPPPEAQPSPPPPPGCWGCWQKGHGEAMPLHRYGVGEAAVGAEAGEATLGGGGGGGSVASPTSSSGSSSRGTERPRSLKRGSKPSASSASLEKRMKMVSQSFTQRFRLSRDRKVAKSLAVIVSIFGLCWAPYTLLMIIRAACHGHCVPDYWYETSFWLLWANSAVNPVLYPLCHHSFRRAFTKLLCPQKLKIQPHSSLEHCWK

SMILES: CCN(C)CCCCOc1ccc2c(=O)c(-c3ccc(OCCN4CCCCC4)cc3)coc2c1
- AUC(0-inf) [1]: 352 ng·h/mL
- Activity [2]: Non-Toxic
- Cmax [3]: 762 ng/mL
- Activity (BV-2 [4]): Active
- Activity (BV-2 [5]): Active
- Activity [6]: Non-Toxic
- Activity (SH-SY5Y): Active
- selectivity ratio (BuChE): > 34.6
- inhibition (Histamine H3 receptor): 75.2%
- Activity [7]: Non-Toxic
- Activity [8]: Non-Toxic
- Activity [9]: Non-Toxic
- Activity [10]: Non-Toxic
- inhibition [11]: 92.8%
- concentration at 40 min [12]: 47.2 ng/mL
